Results from ChEMBL document CHEMBL1772969, “Synthesis, structure-activity relationship, and antimalarial activity of ureas and thioureas of 15-membered azalides” (J Med Chem, 2011).

Key:
[1] = system: HepG2; test: Cytotoxicity against human HepG2 cells after 1 to 4 hrs by MTS assay; assay type: cell-based
Outline: (§1)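 HepG2 and THP-1 cells grown in RPMI 1640 with 10% FBS at 37 °C, 5% CO₂, and passaged twice weekly. Compounds applied as continuous exposure. Viability read by MTS reagent, 1–4 h incubation, absorbance at 490 nm; IC₅₀ derived.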

[2] = system: Plasmodium falciparum; test: Antimalarial activity against chloroquine/pyrimethamine-resistant Plasmodium falciparum W2 after 48 hrs by [3H]hypoxanthine incorporation assay; assay type: functional, organism-based
Outline: (§2)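 [3H]hypoxanthine incorporation assay (Desjardins method, Milhous modification) with 48 h drug exposure. Compounds and controls were 2-fold diluted across 11 concentrations. IC50 was fitted by nonlinear logistic dose-response. Values are averaged where multiple results were generated, with relative errors usually <30%.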

[3] = Half life in human liver microsomes at 1 uM by LCMS analysis; assay type: ADME, Microsome
Outline: (§3)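 Compound at 1 μM final with 0.5 mg/mL pooled human or mouse liver microsomes, 1.3 mM NADP, 3.3 mM MgCl₂, 0.1 M PBS pH 7.4. Reaction started with 1 U/mL G6PD, shaken at 37 °C. Aliquots quenched with cold acetonitrile at 0, 10, 20, 30 and 60 min and quantified by LCMS. t₁/₂ taken from log plot of total ion chromatogram area remaining.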

[4] = system: Plasmodium falciparum; test: Antimalarial activity against multidrug-resistant Plasmodium falciparum TM91C235 after 48 hrs by [3H]hypoxanthine incorporation assay; assay type: functional, organism-based; outline: as §2
[5] = system: Plasmodium falciparum; test: Antimalarial activity against chloroquine-sensitive Plasmodium falciparum D6 after 48 hrs by [3H]hypoxanthine incorporation assay; assay type: functional, organism-based; outline: as §2
[6] = Half life in mouse liver microsomes at 1 uM by LCMS analysis; assay type: ADME, Microsome; outline: as §3
[7] = system: THP-1; test: Cytotoxicity against human THP1 cells after 1 to 4 hrs by MTS assay; assay type: cell-based; outline: as §1

Row | Structure (SMILES) | IC50 [1] | IC50 [2] | half-life at 1 µM [3] | IC50 [4] | IC50 [5] | half-life at 1 µM [6] | IC50 [7]
1 | CC[C@H]1OC(=O)[C@H](C)[C@@H](O[C@H]2C[C@@](C)(OC)[C@@H](O)[C@H](C)O2)[C@H](C)[C@@H](O[C@@H]2O[C@H](C)C[C@H](N(C)C)[C@H]2O)[C@](C)(O)C[C@@H](C)CN(CCNC(=O)NCc2ccccc2)[C@H](C)[C@@H](O)[C@]1(C)O | > 50000 nM | 287 nM | > 2 h | 170 nM | 320 nM | > 2 h | 35000 nM
2 | CC[C@H]1OC(=O)[C@H](C)[C@@H](O[C@H]2C[C@@](C)(OC)[C@@H](O)[C@H](C)O2)[C@H](C)[C@@H](O[C@@H]2O[C@H](C)C[C@H](N(C)C)[C@H]2O)[C@](C)(O)C[C@@H](C)CN(CCN(CCC#N)C(=S)NCCc2ccccc2)[C@H](C)[C@@H](O)[C@]1(C)O | 7000 nM | 64 nM | > 2 h | 369 nM | 295 nM | > 2 h | 6000 nM
3 | CC[C@H]1OC(=O)[C@H](C)[C@@H](O)[C@H](C)[C@@H](O[C@@H]2O[C@H](C)C[C@H](N(C)C)[C@H]2O)[C@](C)(O)C[C@@H](C)CN(CCNC(=O)Nc2ccc3ccccc3c2)[C@H](C)[C@@H](O)[C@]1(C)O | 16000 nM | 99 nM | > 2 h | 106 nM | 318 nM | > 2 h | 8000 nM
4 | CC[C@H]1OC(=O)[C@H](C)[C@@H](O[C@H]2C[C@@](C)(OC)[C@@H](O)[C@H](C)O2)[C@H](C)[C@@H](O[C@@H]2O[C@H](C)C[C@H](N(C)C)[C@H]2O)[C@](C)(O)C[C@@H](C)CN(CCN(CCC(N)=O)C(=O)Nc2ccc3ccccc3c2)[C@H](C)[C@@H](O)[C@]1(C)O | 13000 nM | 62 nM | > 2 h | 39 nM | 190 nM | > 2 h | 7000 nM
5 | CC[C@H]1OC(=O)[C@H](C)[C@@H](O)[C@H](C)[C@@H](O[C@@H]2O[C@H](C)C[C@H](N(C)C)[C@H]2O)[C@](C)(O)C[C@@H](C)CN(CCNC(=S)NCCCc2ccccc2)[C@H](C)[C@@H](O)[C@]1(C)O | 14000 nM | 178 nM | > 2 h | 226 nM | 654 nM | > 2 h | 7000 nM
6 | CC[C@H]1OC(=O)[C@H](C)[C@@H](O[C@H]2C[C@@](C)(OC)[C@@H](O)[C@H](C)O2)[C@H](C)[C@@H](O[C@@H]2O[C@H](C)C[C@H](N(C)C)[C@H]2O)[C@](C)(O)C[C@@H](C)CN(CCN(CCC#N)C(=O)Nc2ccc3ccccc3c2)[C@H](C)[C@@H](O)[C@]1(C)O | 11000 nM | 125 nM | > 2 h | 224 nM | 525 nM | > 2 h | 13000 nM
7 | CC[C@H]1OC(=O)[C@H](C)[C@@H](O[C@H]2C[C@@](C)(OC)[C@@H](O)[C@H](C)O2)[C@H](C)[C@@H](O[C@@H]2O[C@H](C)C[C@H](N(C)C)[C@H]2O)[C@](C)(O)C[C@@H](C)CN(CCCNC(=O)NC(C)C)[C@H](C)[C@@H](O)[C@]1(C)O |  | > 5700 nM | > 2 h | > 5700 nM | > 1420 nM | > 2 h | 
8 | CC[C@H]1OC(=O)[C@H](C)[C@@H](O[C@H]2C[C@@](C)(OC)[C@@H](O)[C@H](C)O2)[C@H](C)[C@@H](O[C@@H]2O[C@H](C)C[C@H](N(C)C)[C@H]2O)[C@](C)(O)C[C@@H](C)CN(CCNC(=O)Nc2ccc3ccccc3c2)[C@H](C)[C@@H](O)[C@]1(C)O | 9000 nM | 30 nM | > 2 h | 24 nM | 71 nM | > 2 h | 5000 nM
9 | CC[C@H]1OC(=O)[C@H](C)[C@@H](O[C@H]2C[C@@](C)(OC)[C@@H](O)[C@H](C)O2)[C@H](C)[C@@H](O[C@@H]2O[C@H](C)C[C@H](N(C)C)[C@H]2O)[C@](C)(O)C[C@@H](C)CN(CCNC(=S)NCCCc2ccccc2)[C@H](C)[C@@H](O)[C@]1(C)O | 8000 nM | 52 nM | > 2 h | 82 nM | 182 nM | > 2 h | 5000 nM
10 | CC[C@H]1OC(=O)[C@H](C)[C@@H](O[C@H]2C[C@@](C)(OC)[C@@H](O)[C@H](C)O2)[C@H](C)[C@@H](O[C@@H]2O[C@H](C)C[C@H](N(C)C)[C@H]2O)[C@](C)(O)C[C@@H](C)CN(CCNC(=S)Nc2cccc3ccccc23)[C@H](C)[C@@H](O)[C@]1(C)O | 20000 nM | 99 nM | > 2 h | 130 nM | 225 nM | > 2 h | 9000 nM
11 | CC[C@H]1OC(=O)[C@H](C)[C@@H](O)[C@H](C)[C@@H](O[C@@H]2O[C@H](C)C[C@H](N(C)C)[C@H]2O)[C@](C)(O)C[C@@H](C)CN(CCCNC(=S)NCc2ccccc2)[C@H](C)[C@@H](O)[C@]1(C)O | > 50000 nM | 3630 nM | > 2 h | 1540 nM | 2040 nM | > 2 h | > 50000 nM
12 | CCNC(=O)NCCN1C[C@H](C)C[C@@](C)(O)[C@H](O[C@@H]2O[C@H](C)C[C@H](N(C)C)[C@H]2O)[C@@H](C)[C@H](O[C@H]2C[C@@](C)(OC)[C@@H](O)[C@H](C)O2)[C@@H](C)C(=O)O[C@H](CC)[C@@](C)(O)[C@H](O)[C@H]1C |  | 4930 nM | > 2 h | 978 nM | 3620 nM | > 2 h | 
13 | CC[C@H]1OC(=O)[C@H](C)[C@@H](O[C@H]2C[C@@](C)(OC)[C@@H](O)[C@H](C)O2)[C@H](C)[C@@H](O[C@@H]2O[C@H](C)C[C@H](N(C)C)[C@H]2O)[C@](C)(O)C[C@@H](C)CN(CCCN(CCC#N)C(=O)NC(C)C)[C@H](C)[C@@H](O)[C@]1(C)O |  | > 13400 nM | > 2 h | 1270 nM | > 13400 nM | > 2 h | 
14 | CC[C@H]1OC(=O)[C@H](C)[C@@H](O[C@H]2C[C@@](C)(OC)[C@@H](O)[C@H](C)O2)[C@H](C)[C@@H](O[C@@H]2O[C@H](C)C[C@H](N(C)C)[C@H]2O)[C@](C)(O)C[C@@H](C)CN(CCCN(CCC#N)C(=O)Nc2ccc3ccccc3c2)[C@H](C)[C@@H](O)[C@]1(C)O |  | 178 nM | > 2 h | 116 nM | 118 nM | > 2 h | 
15 | CC[C@H]1OC(=O)[C@H](C)[C@@H](O[C@H]2C[C@@](C)(OC)[C@@H](O)[C@H](C)O2)[C@H](C)[C@@H](O[C@@H]2O[C@H](C)C[C@H](N(C)C)[C@H]2O)[C@](C)(O)C[C@@H](C)CN(CCCN(CCC#N)C(=O)Nc2cccc3ccccc23)[C@H](C)[C@@H](O)[C@]1(C)O |  | 1380 nM | > 2 h | 255 nM | 523 nM | > 2 h | 
16 | CC[C@H]1OC(=O)[C@H](C)[C@@H](O[C@H]2C[C@@](C)(OC)[C@@H](O)[C@H](C)O2)[C@H](C)[C@@H](O[C@@H]2O[C@H](C)C[C@H](N(C)C)[C@H]2O)[C@](C)(O)C[C@@H](C)CN(CCNC(=O)NC(C)C)[C@H](C)[C@@H](O)[C@]1(C)O |  | 2060 nM | > 2 h | 717 nM | 1400 nM | > 2 h | 
